# PubChem BioAssay AID720543 (The Scripps Research Institute Molecular Screening Center, 2013)
# Among all 370,000 compounds or so, about 2,000 (0.54%) were called active. The sample as a whole holds a higher share of actives than the screen did. Values without a mark were called inactive.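 The calls were made as follows: active = inhibition exceeding the mean over every tested compound plus 3 SD (cut at about 30% in these data); inactive = the rest.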
# Target: (Lyso)-N-acylphosphatidylethanolamine lipase (Mus musculus) (UniProt Q8VD66)
# Sequence (Q8VD66 whole entry, looked up): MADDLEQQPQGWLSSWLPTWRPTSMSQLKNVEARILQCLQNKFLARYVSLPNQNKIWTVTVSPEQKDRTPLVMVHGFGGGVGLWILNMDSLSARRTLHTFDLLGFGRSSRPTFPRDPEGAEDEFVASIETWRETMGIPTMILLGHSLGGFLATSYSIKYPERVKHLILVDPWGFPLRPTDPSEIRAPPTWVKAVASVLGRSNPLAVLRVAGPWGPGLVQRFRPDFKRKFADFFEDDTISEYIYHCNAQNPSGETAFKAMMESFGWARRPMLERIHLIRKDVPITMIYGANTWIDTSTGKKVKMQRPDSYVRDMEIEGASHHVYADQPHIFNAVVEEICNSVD
# Assay: ABHD4 inhibitors, primary screen, biochemical, fluorescence polarization, mouse (AID 720543);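 also: 0% = plate median of compound wells and 100% = S159A mutant with DMSO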
# Conditions: purified mABHD4, FP-Rh probe fluorescence polarization; at 8.92 µM; stronger effect = higher value
# How it was run: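 Doses – 8.92 µM, single dose · Material – wild-type mouse ABHD4 protein · Replication – single well per compound (singlicate) · Measure – percent inhibition of probe binding, normalized to plate controls · Schedule – 45 min compound pre-incubation plus 60 min probe step, 25 °C · Detection – fluorescence polarization with parallel and perpendicular emission, 525/598 nm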
row,Compound,inhibition
1,N#Cc1ccc(OC[C@@H](O)CN2CCC(C(O)(c3ccccc3)c3ccccc3)CC2)c(F)c1,3.13%
2,CN1CCN(C(=O)C(=O)c2cn(CC(=O)N3CCCC3)c3ccccc23)CC1,8.39%
3,COC(=O)c1c(-c2ccc(OC)cc2)c2c(c3c4cc(OC)ccc4n(S(=O)(=O)c4ccc(F)cc4)c13)C(=O)N(C)C2,-0.06%
4,CO[C@@H]1CN(C)C(=O)c2cc(NC(=O)C3CC3)ccc2OC[C@H](C)N(C(=O)CN2CCOCC2)C[C@@H]1C,-0.34%
5,O=C(c1cccnc1)N(c1cc2sc(=O)oc2c2ccccc12)S(=O)(=O)c1ccccc1,61.7% (active)
6,C=CCNC(=S)N1CCN(CCN=Cc2c(C)[nH]n(-c3ccc([N+](=O)[O-])cc3)c2=O)CC1,-6.41%
7,CC(NC(=O)C1CCCN(S(=O)(=O)c2ccc(-n3cnnn3)cc2)C1)c1ccc(F)cc1 (stereo unspecified),-0.78%
8,CCCCN1C(=O)/C(=C2/C=CC=CN2C)SC1=S,4.21%
9,Cn1c(SCC(=O)N/N=C/c2ccc(O)c(O)c2)nc2ccccc21,30.7% (active)
10,C[C@@H]1CN([C@@H](C)CO)C(=O)c2cccc(NC(=O)Nc3cccc4ccccc34)c2O[C@H]1CN(C)S(=O)(=O)c1ccccc1F,-0.79%
11,COc1ccc(Br)cc1/C=N/Nc1ccc(S(=O)(=O)Nc2ccccc2C(=O)O)cc1[N+](=O)[O-],38.4% (active)
12,C/C=C/C(=O)OCc1csc(CC(=O)Nc2ccccc2C)n1,-5.94%
13,COc1ccc(-c2ccccc2C2Cc3nnccc3CN2C(=O)Nc2ccccc2)cc1 (stereo unspecified),-13%
14,COc1cc(/C(=C/c2ccccc2)c2ccccc2)c2c(c1)oc1ccccc12,-1.7%
15,Cc1nc(CNc2ncnc3ccc(-c4ccc5c(c4)OCO5)cc23)cs1,-1.75%
16,CCOC(=O)[C@]12CCCC=C1N(Cc1ccc(OC)cc1)C(=O)[C@@H]2CC(=O)N1CCOCC1,5.88%
17,CCCN1C(=O)c2[nH]nc(-c3ccccc3)c2C1c1ccccc1 (stereo unspecified),-7.15%
18,O=S(=O)(/N=C(/Nc1ccccc1)c1ccccc1)c1cccs1,1.09%
19,O=C(CSc1nnc(-c2cccc(Cl)c2)n1Cc1ccco1)Nc1ccc(OCc2ccccc2)cc1,4.02%
20,COC(=O)CC1CCc2cc(C)cc(C(CC(C)C)NC(=O)[C@H](CC(C)C)NC(=O)OCc3ccccc3)c2O1 (stereo partly specified),1.24%
21,CCN(CC)CCCC(C)n1c2nc(=O)[nH]c(=O)c-2nc2cc(Cl)ccc21 (stereo unspecified),29.5% (active)
22,CCOC(=O)CSc1nnc(CNC(=O)c2ccco2)n1-c1ccc(F)cc1,0.65%

row,Compound,inhibition
1,CCOC(=O)[C@]12CCCC3=C1N(CCC3)C(=O)[C@@H](CC(=O)NCC13CC4CC(CC(C4)C1)C3)C2,3.95%
2,C=C(C)C1CC23C(=O)C4(C(=O)c5ccccc5)C[C@@]5(C)CCC(CC2C1(C)C)(C4=O)C35OC (stereo partly specified),-1.09%
3,C=CCN(Cc1ccc2c(c1)OCO2)C(C#CC1CC1)C(C)(C)C (stereo unspecified),7.34%
4,O=C1COc2ccc(C(=O)COC(=O)c3ccccc3Cl)cc2N1,-1.93%
5,COc1cc(/C=C2/C(=O)NN(c3cccc(Cl)c3)C2=O)cc(Br)c1O,38.5% (active)
6,CC1CCCCN1C(=O)Cn1c(=O)oc2cc(S(=O)(=O)N3CCCCC3)ccc21 (stereo unspecified),8.03%
7,Cc1cccnc1C(NC(=O)C1CCN(Cc2ccc(Cl)c(Cl)c2)CC1)c1ccc(Cl)cc1 (stereo unspecified),-1.83%
8,Cc1ccc(S(=O)(=O)N(C)C)cc1NC(=O)c1n[nH]c(=O)c2ccccc12,-9.11%
9,CCOC(=O)C1=C(C)N=C2c3ccccc3C(=O)C2C1c1ccc(Br)cc1 (stereo unspecified),46.9% (active)
10,Cc1cccc(C(=O)NC(=S)N2CCN(c3ccc([N+](=O)[O-])cc3)CC2)c1,-5.02%
11,Oc1ccc(CNc2ccccc2O)cc1,37.8% (active)
12,CC(=O)Oc1ccc(N(C(C)=O)S(=O)(=O)c2ccc3ccccc3c2)cc1Br,32.3% (active)
13,COc1ccccc1C1=Nc2cccc3cccc(c23)N1,56.6% (active)
14,CCOc1ccc(Oc2c(Cl)cnn(-c3ccc(C)cc3)c2=O)cc1,5.6%
15,O=C(CSc1nc2c(c(=O)[nH]1)CCCC2)N1CCCCC1,0.85%
16,O=C(COc1ccc(-c2ccccc2)cc1)NN=C1CCCC1,0.58%
17,CN(CCO)c1cccc2c1S(=O)(=O)N(Cc1cn(Cc3ccc(C(F)(F)F)cc3)nn1)Cc1ccccc1O2,1.41%
18,COCCNC(=S)Nc1cc(S(=O)(=O)N2CCOCC2)ccc1N1CCCCC1,1.6%
19,Cc1cc(NS(=O)(=O)c2ccc(NC(=O)CSc3nnc(SCc4ccc(F)cc4)s3)cc2)nc(C)n1,-21.5%
20,CC(c1c[nH]c2ccccc12)c1c(-c2ccccc2)n(C)c2ccccc12 (stereo unspecified),-21.7%
21,O=C1CC(c2ccc3c(c2)OCO3)N=C2N(CC3CC3)C/C(=C/c3ccccc3)N12 (stereo unspecified),5.86%
22,O=C1NC(Nc2nc3ccccc3s2)(C(F)(F)F)C(=O)N1C1CCCCC1 (stereo unspecified),-23%

row,Compound,inhibition
1,CN(C)[C@@H]1C(=O)C(C(N)=O)=C(O)[C@@]2(O)C(=O)C3=C(O)c4c(O)ccc(Cl)c4[C@@H](O)[C@H]3C[C@@H]12,55.1% (active)
2,O=C(CSc1nc2ccccc2n1Cc1ccccc1Cl)N/N=C\c1c[nH]c2ccccc12,-14.1%
3,O=C(Nc1ccc(Br)cc1)OCCN1C(=O)CCC12CCC(c1ccccc1)CC2 (stereo unspecified),0.58%
4,O=C(O)c1ccc2c(c1)C(=O)N(c1ccc(/C=C/C(=O)c3ccccc3)cc1)C2=O,39.1% (active)
5,CC(C)c1ccc(NC(=S)NNc2ccc(Cl)c(C(=O)O)c2)cc1,37.3% (active)
6,CC12C(=O)N(n3cnnc3)C(=O)C1C1C=CC2C1 (stereo unspecified),-1.34%
7,Cc1cc(C)c(S(=O)(=O)NN=C2c3ccccc3[C@H]3Cc4csc[n+]4[C@@H]23)c(C)c1,33.3% (active)
8,Cc1nccc(-c2ccc(-n3c(C)ccc3C)cc2)n1,-7.18%
9,CN(C)c1ccc(C(CC(=O)O)C(=O)O)cc1 (stereo unspecified),24.1%
10,CNc1[nH]ncc1[N+](=O)[O-],7.62%
11,Cc1ccc(C)c(NC(=O)CCS(=O)(=O)c2ccccc2)c1,-4.18%
12,O=C(NCc1ccccc1)[C@@H]1CCCN1C(=O)[C@@H](NS(=O)(=O)c1ccc(F)cc1F)C1CCCCC1,-7.63%
13,Nc1ccc(Nc2ccccc2)cc1,46.5% (active)
14,CCOC(=O)[C@]12CCCC3=C1N(CCC3)C(=O)[C@@H](CC(=O)NCc1cccs1)C2,-5.06%
15,Fc1cccc(Cc2noc(CN3CCN(c4cnccn4)CC3)n2)c1,-0.5%
16,Cc1ccc(S/C(=N\S(=O)(=O)c2ccc(Cl)cc2)c2ccccc2)cc1,7.36%
17,Cc1ccc(NC(=O)Cc2nc(COC(=O)C(C)NS(=O)(=O)c3ccc(C)cc3)cs2)cc1 (stereo unspecified),30% (active)
18,Cc1nc2sccn2c(=O)c1S(=O)(=O)NCCc1ccccc1,0.82%
19,Cc1ccc2c(C)c(C(=O)N(C)CCC3CCCCO3)oc2c1C (stereo unspecified),2.89%
20,O=C(CCS(=O)(=O)c1ccccc1)Nc1ccc(Cl)c(Cl)c1,-9.05%
21,O=C(OCC#CCSc1nnc(-c2ccco2)o1)c1ccc(F)cc1,-9.72%
22,CCOc1ccc2sc(NS(=O)(=O)c3ccc(N)cc3)nc2c1,16.3%

row,Compound,inhibition
1,COCCCN(C(=O)CSCc1ccc(C)cc1)c1c(N)n(Cc2ccccc2)c(=O)[nH]c1=O,2.08%
2,COc1cc(NC(=S)NNC(=O)CC(C)C)c(OC)cc1Cl,1.23%
3,CCCCCCN1CCS(=O)(=O)N(Cc2ccc(C(F)(F)F)cc2)C(C(=O)OC)C1 (stereo unspecified),-4.07%
4,NC(N)=N/N=C/c1ccc(OCc2ccc(Cl)cc2Cl)cc1,31.7% (active)
5,COC(=O)Cc1cc(=O)oc2c(C)c(O)ccc12,-0.82%
6,CN(C(=O)COc1ncnc2c1cnn2-c1ccccc1)C1CCCCC1,-16.6%
7,Cc1ccc(C)c(NS(=O)(=O)c2ccc(OCC(=O)NCc3cccnc3)cc2)c1,-3.89%
8,COc1ccc(Cc2nc3ccc(C(=O)N4CCC(N(C)C)C4)cc3o2)cc1 (stereo unspecified),-2.59%
9,COc1ccc(-n2c(COc3ccccc3)nnc2SCC(=O)Nc2ccc3c(c2)OCO3)cc1,-9.7%
10,OCCNCCOc1ccc(Cl)c(Cl)c1,3.5%
11,CCN(CC)C(=O)CC[C@H]1CC[C@]2(CCCN(Cc3ccc(Cl)cc3)C2)O1,-3.65%
12,Cc1ccc(NS(=O)(=O)c2ccc3c(c2)n(C)c(=O)c(=O)n3C)c(C)c1,-1.8%
13,CC1CCN(c2ccc(S(=O)(=O)Nc3cc(C(=O)O)cc(C(=O)O)c3)cc2[N+](=O)[O-])CC1,-0.48%
14,CC1CN(C2CCCCC2)c2nc3c(c(=O)n(C)c(=O)n3C)n2C1 (stereo unspecified),-5.35%
15,Cc1cc2nc3c(=O)[nH]c(=O)nc-3n(C[C@H](O)[C@H](O)[C@H](O)CO)c2cc1C,15.4%
16,Cc1ccccc1NC(=O)C1CCN(c2ncccn2)CC1,-7.6%
17,O=c1[nH]c2ccccc2n2c(-c3ccccc3)nnc12,43.1% (active)
18,CN(C)c1ccc(N/C=C/C(=O)C(F)(F)F)cc1,49.4% (active)
19,O=C(Nn1c(SCc2ccc([N+](=O)[O-])cc2)nc2ccccc2c1=O)c1ccc(F)cc1,-52.4%
20,COc1ccccc1NC(=O)CCC(=O)OC(C)C(=O)c1ccccc1 (stereo unspecified),4.06%
